Experimental data of several laboratories.
Compare with care: the assays were run in different laboratories.
PKN1: Serine/threonine-protein kinase N1 (PKN1, Homo sapiens, UniProt Q16512)
PIK3C2G: Phosphatidylinositol 3-kinase C2 domain-containing subunit gamma (PIK3C2G, Homo sapiens, UniProt O75747)

| Compound | target | read-out | mode | technique | concentration | measurement | value |
| --- | --- | --- | --- | --- | --- | --- | --- |
| CN1CCC(C(c2ccccc2)c2ccccc2)CC1 | Histamine H1 receptor (HRH1, Homo sapiens, UniProt P35367) | binding |  |  |  | koff | 0.133 s⁻¹ |
| Cc1nn(C)cc1-c1nc2c(N3CCN(Cc4ccc(Cl)cc4)CC3)c(Cl)cnc2[nH]1 | Cyclin-dependent kinase 18 (CDK18, Homo sapiens, UniProt Q07002) | binding |  | competition with immobilised ligand | 1 µM | remaining binding | 100% |
| CCOC(=O)c1ccc(OC(=O)CCCCCNC(=N)N)cc1 | Matrix metalloproteinase-9 (MMP9, Homo sapiens, UniProt P14780, Q279R) | enzyme activity | inhibitor |  | 10 µM | inhibition | 13% |
| CN1CC[C@]2(C)c3cc(OC(=O)Nc4ccccc4)ccc3N(C)[C@H]12 | Muscarinic acetylcholine receptor M4 (CHRM4, Homo sapiens, UniProt P08173) | ligand displacement |  | radioligand | 10 µM | inhibition | 0% |
| COc1ccc2c(c1)/C(=C/c1cnc[nH]1)C(=O)N2 | PKN1 | enzyme activity | inhibitor |  | 1 µM | activity vs control | 55% |
| CN(C)C(=O)COC(=O)Cc1ccc(OC(=O)c2ccc(NC(=N)N)cc2)cc1 | Cathepsin L2 (CTSV, Homo sapiens, UniProt O60911) | enzyme activity | inhibitor |  | 10 µM | inhibition | 1% |
| COc1ccc2c(c[n+](C)c3c4cc5c(cc4ccc23)OCO5)c1OC | PKN1 | enzyme activity | inhibitor |  | 1 µM | activity vs control | 86% |
| COc1ncccc1-c1cnn2ccc(N3CCN(C(=O)OC(C)C)CC3)nc12 | PIK3C2G | binding |  | competition with immobilised ligand | 1 µM | remaining binding | 94% |
| N#C/C(=C\c1ccc(O)c(O)c1)C(N)=S | PKN1 | enzyme activity | inhibitor |  | 1 µM | activity vs control | 69% |
| Nc1ncc(-c2nc(N3CCOCC3)nc(N3CCOCC3)n2)c(C(F)F)n1 | PIK3C2G | binding |  | competition with immobilised ligand | 10 µM | remaining binding | 0.75% |
